Laboratory results reported in paper PMC12398596 (Nature Communications, 2025).
One block for each molecule: values may come before it.

Assays:
[1] = system: BV2 cells; experiment: Colocalization of P2CSKn-pretreated sFITC-Aβ42 with LysoTracker Red in BV2 cells; type: cell-based, mouse; conditions: chloroquine 10 μM, 1 h pretreatment
[2] = system: BV2 cells; experiment: Degradation of FITC-Aβ42 forms in BV2 cells; type: cell-based, mouse; conditions: for degradation of intracellular FITC-Aβ42: 0.5 μM FITC-Aβ42 forms, 180 min then washed
[3] = system: Marco mRNA in BV2 cells; experiment: Marco mRNA in BV2 cells, rt-qPCR; type: cell-based, mouse; conditions: for expression of Marco mRNA, TLR agonists (in words): LPS 1.0 μg/mL, Pam2CSK4 1.0 μM, flagellin 200 nM
[4] = system: Msr1 mRNA in BV2 cells; experiment: Msr1 mRNA in BV2 cells, rt-qPCR; type: cell-based, mouse; conditions: for expression of Msr1 mRNA, TLR agonists (in words): LPS 1.0 μg/mL, Pam2CSK4 1.0 μM, zymosan A 50 μg/mL, flagellin 200 nM
[5] = molecular target: T1, fAβ42 (Homo sapiens, UniProt P05067); experiment: PICUP-Western blot of fAβ42, antibody 4G8; type: biochemical; conditions: fAβ42 20 μM, 37 °C, P2CSKn result at 0.5 eq. (10 μM)
[6] = system: fFITC-Aβ42; experiment: LSCM re-assembly of fFITC-Aβ42 plaques; type: biochemical; conditions: fFITC-Aβ42 5.0 μM, compound 25 μM, PBS
[7] = system: sAβ42; experiment: Dynamic light scattering, sAβ42 with compounds; type: physicochemical; conditions: PBS; for shift of sAβ42 particle size to single range around 100 nm: sAβ42 + compound
[8] = system: Aβ plaque; experiment: Local cortex injection, Aβ by antibody OC, APP/PS1 mice; type: in vivo, APP/PS1 transgenic mice; conditions: 13-month-old APP/PS1, cortex, 100 μM 300 nL, 5 d, mean ± SD
Method in brief: (§1)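 13-month APP/PS1 mice (C57BL/6 background) under sodium pentobarbital (50 mg/kg) received a unilateral stereotaxic cortical injection (AP +1.0, ML ±1.0, DV −1.0) of compound or reference (100 μM, 300 nL saline, with Hoechst 33342) at 50 nL/min. Perfusion-fixed (PBS, 4% PFA) at 2 or 5 days and sections immunostained. Ratio = signal at injection zone (>80% max dye) over adjacent zone (>200 μm away, <10% dye); 50 μm around needle track excluded.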

[9] = system: Mrc1 mRNA in BV2 cells; experiment: Mrc1 mRNA in BV2 cells, rt-qPCR; type: cell-based, mouse; conditions: for expression of Mrc1 mRNA, TLR agonists (in words): LPS 1.0 μg/mL, Pam3CSK4 1.0 μM, Pam2CSK4 1.0 μM, zymosan A 50 μg/mL
[10] = system: MARCO; experiment: MARCO protein in BV2 cells, Western blot; type: cell-based, mouse; conditions: P2CSKn or Pam2CSK4 1.0 μM, 12 h
[11] = system: Iba1; experiment: Local cortex injection, Iba1, APP/PS1 mice; type: in vivo, APP/PS1 transgenic mice; conditions: 13-month-old APP/PS1, cortex, 100 μM 300 nL, 5 d, mean ± SD
Method in brief: as §1

[12] = system: MSR1; experiment: MSR1 protein in BV2 cells, Western blot; type: cell-based, mouse; conditions: P2CSKn or Pam2CSK4 1.0 μM, 12 h
[13] = system: NLRP3; experiment: NLRP3 protein in BV2 cells, Western blot; type: cell-based, mouse; conditions: 1.0 μM, 12 h
[14] = system: Aβ plaque; experiment: Local cortex injection, Aβ plaque by Thioflavin S, APP/PS1 mice; type: in vivo, APP/PS1 transgenic mice; conditions: 13-month-old APP/PS1, cortex, 100 μM 300 nL, 5 d, mean ± SD
Method in brief: as §1

[15] = system: BV2 cells; experiment: Treat & wash phagocytosis of fFITC-Aβ42 in BV2 cells; type: cell-based, mouse
[16] = system: sAβ42; experiment: Tyndall effect of sAβ42 with compounds; type: physicochemical; conditions: PBS; for Tyndall effect of sAβ42 on addition of compound: imaged immediately after mixing; for Tyndall effect of compound itself (self-aggregation): compound alone
[17] = system: BV2 cells; experiment: Phagocytosis of sFITC-Aβ42 in BV2 cells, flow cytometry; type: cell-based, mouse; conditions: sFITC-Aβ42 0.5 μM, 2 eq., 180 min, mean ± SD, n = 3
[18] = system: BV2 cells; experiment: Phagocytosis of fFITC-Aβ42 in BV2 cells, flow cytometry; type: cell-based, mouse; conditions: fFITC-Aβ42 0.5 μM, 8 eq., 180 min, mean ± SD, n = 3
[19] = system: BV2 cells; experiment: Normal vs treat & wash phagocytosis of sFITC-Aβ42 in BV2 cells; type: cell-based, mouse; conditions: mean ± SD, n = 3
[20] = system: Aβ plaque; experiment: Local hippocampus injection, Aβ plaque by Thioflavin S, APP/PS1 mice; type: in vivo, APP/PS1 transgenic mice; conditions: 9-month-old APP/PS1, hippocampus, 100 μM 300 nL, 5 d, mean ± SD
Method in brief: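 APP/PS1 mice (9 or 16 months) under pentobarbital (50 mg/kg) received stereotaxic injections of test compound (100 μM, 300 nL saline, with Alexa Fluor 594) into right dorsal hippocampus (AP −2.2, ML +1.5, DV −1.9 mm) and reference into left. Meloxicam 5.0 mg/kg s.c. given pre-surgery and every 12 h for 3 days. Perfusion-fixed at 5 or 10 days, DAPI-counterstained. INJ/ADJ ratios compared between hemispheres.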

[21] = system: BV2 cells; experiment: Phagocytosis of fluorescent microsphere in BV2 cells, flow cytometry; type: cell-based, mouse; conditions: fAβ42 0.5 μM
[22] = molecular target: T1, fAβ42; experiment: Dynamic light scattering, fAβ42 with P2CSKn, time-dependent; type: physicochemical
[23] = system: caspase-3; experiment: Cleaved caspase-3 in BV2 cells, Western blot; type: cell-based, mouse; conditions: sAβ42, fAβ42 0.5 μM; hPAβ42 1.0 μM P2CSKn + 0.5 μM sAβ42; 12 h
[24] = system: BV2 cells; experiment: RNA-seq of BV2 cells; type: cell-based, mouse
[25] = system: TLR2, BV2 cells; experiment: Phagocytosis of FITC-Aβ42 forms in TLR2-WT; type: cell-based, mouse; conditions: 0.5 μM, 30 min; for uptake in TLR2-knockdown BV2 cells: TLR2-siRNA; for uptake in BV2-NC cells: null-siRNA control
[26] = molecular target: T1, fAβ42; experiment: ThT fluorescence kinetics of preformed fAβ42; type: biochemical; conditions: sAβ42 10 μM, 37 °C
[27] = system: TLR2; experiment: Cellular colocalization of FITC-Aβ42/RhoB-P2CSKn/TLR2, LSCM; type: cell-based, mouse; conditions: RhoB-P2CSKn 1.0 μM, sFITC-Aβ42 0.5 μM, 1 h
[28] = system: primary microglia; experiment: Phagocytosis of sFITC-Aβ42 in primary microglia, flow cytometry; type: cell-based, mouse
[29] = 1.0 μM, 12 h, in the absence or presence of Aβ42 species
[30] = equimolar P2CSKn + fAβ42 (20 μM), whole sample, initial
[31] = fAβ42 only 20 μM, whole sample, 18.5 h
[32] = fAβ42 only 20 μM, whole sample, initial
[33] = fAβ42 only, supernatant, 18.5 h

Molecule: CCN(CC)CCCC(C)Nc1ccnc2cc(Cl)ccc12 (stereo not shown) [chloroquine]
lysosome amount and level of phagocytosis of hybrid aggregates [1]: significantly reduced
degradation of intracellular FITC-Aβ42, effect of inhibitor ([2]; chloroquine pretreatment 10 μM, 1 h): almost completely abolished

Molecule: Flagellin
expression of Marco mRNA, TLR agonists (in words) [3]: failed to upregulate
expression of Msr1 mRNA, TLR agonists (in words) [4]: failed to upregulate

oligomer alteration in fAβ42 [5]: not observed
shift of sAβ42 particle size to single range around 100 nm [7]: did not occur
Molecule: KLVFFn
co-location with / reshaping of FITC-Aβ42 plaque [6]: did not occur

oligomer alteration in fAβ42 [5]: not observed
protein level of NLRP3 (in words) [13]: increased
shift of sAβ42 particle size to single range around 100 nm [7]: did not occur
Tyndall effect of sAβ42 on addition of compound [16]: much less activity than P2CSKn
Molecule: Pam2CSK4
INJ/ADJ OC [8]: 1.05 ± 0.28
expression of Mrc1 mRNA, TLR agonists (in words) [9]: significantly attenuated
co-location with / reshaping of FITC-Aβ42 plaque [6]: did not occur
protein level of MARCO (in words) [10]: significant increase
INJ/ADJ Iba1 [11]: 5.79 ± 1.71
protein level of MSR1 (in words) [12]: significant increase
INJ/ADJ TS [14]: 0.85 ± 0.11
phagocytosis of fFITC-Aβ42, treat & wash ([15]; 1.0 μM 6 h, washed, fFITC-Aβ42 0.5 μM 12 h, mean ± SD, n = 3): 43.8 ± 4.1%
increase in phagocytosis of fFITC-Aβ42, treat & wash ([15]; versus untreated fFITC-Aβ42): about 26%
mRNA of Marco (in words) [3, 29]: upregulated
expression of Marco mRNA, TLR agonists (in words) [3]: upregulated
MFI180 [17]: 18911 ± 310
mRNA of Msr1 (in words) [4, 29]: upregulated
expression of Msr1 mRNA, TLR agonists (in words) [4]: substantially upregulated
MFI180 [18]: 24286 ± 520
count180 (cells internalized FITC-Aβ42) [18]: 89.2 ± 0.3%
phagocytosis of sFITC-Aβ42, treat & wash group ([19]; compound 1.0 μM 6 h, washed, sFITC-Aβ42 0.5 μM 12 h): 24.0 ± 2.3%
phagocytosis of sFITC-Aβ42, normal group ([19]; sFITC-Aβ42 0.5 μM pretreated with compound 1.0 μM 30 min, 12 h): 49.3 ± 4.1%

Tyndall effect of sAβ42 on addition of compound [16]: didn’t facilitate that of sAβ42
Tyndall effect of compound itself (self-aggregation) [16]: significant Tyndall effect
Molecule: Pam2KTK4-ahx-KLVFF-nal [P2KTKn]

Molecule: Pam3CSK4
expression of Mrc1 mRNA, TLR agonists (in words) [9]: significantly attenuated

Tyndall effect of sAβ42 on addition of compound [16]: didn’t facilitate that of sAβ42
Tyndall effect of compound itself (self-aggregation) [16]: significant Tyndall effect
Molecule: Pam3CSK4-ahx-KLVFF-nal [P3CSKn]

Molecule: Pam-KCKSKVFLKFK-ahx-nal [RP]
INJ/ADJ TS [20]: 1.12 ± 1.04

Molecule: Zymosan A
expression of Mrc1 mRNA, TLR agonists (in words) [9]: significantly attenuated
expression of Msr1 mRNA, TLR agonists (in words) [4]: substantially upregulated

Molecule: fAβ42: pre-formed fibrillar Aβ42
uptake of fluorescent microsphere (in words) [21]: time-dependently decreased
expression of Mrc1 mRNA (in words) ([9]; fAβ42 0.5 μM, after 30 min): significantly suppressed
hydrodynamic diameter, bimodal range ([22]; equimolar P2CSKn + fAβ42 (20 μM), whole sample, 0.5 h): 40–900 nm
hydrodynamic diameter, population 2 [22, 30]: ~700 nm
hydrodynamic diameter, population 3 [22, 30]: ~9000 nm
hydrodynamic diameter, population 1 [22, 31]: around 16 nm
hydrodynamic diameter, population 2 [22, 31]: ~136 nm
hydrodynamic diameter, population 3 (dominant) [22, 31]: ~6000 nm
hydrodynamic diameter, population 1 [22, 32]: about 40 nm
hydrodynamic diameter, population 2 [22, 32]: ~700 nm
hydrodynamic diameter, population 3 [22, 32]: ~6000 nm
hydrodynamic diameter, species 1 [22, 33]: around 107 nm
hydrodynamic diameter, species 2 [22, 33]: ~717 nm
hydrodynamic diameter, monomodal range ([22]; fAβ42 only, supernatant, until 4.5 h): 40–85 nm
expression of Marco mRNA (in words) ([3]; fAβ42 0.5 μM, after 60 min): significantly suppressed
expression of Msr1 mRNA (in words) ([4]; fAβ42 0.5 μM, after 30 min): significantly suppressed
apoptosis of BV2 cells, cleaved caspase-3 [23]: significant apoptosis
phagosome-related genes, RNA-seq ([24]; fAβ42 0.5 μM, BV2, 12 h): significantly donwregulated
–log2(FC) of Msr1, Marco and Mrc1 ([24]; fAβ42 0.5 μM, BV2, 12 h): > 1
Tlr2, Tlr4 or Tlr5 expression ([24]; fAβ42 treatment, RNA-seq): not significantly affected

Molecule: fFITC-Aβ42: pre-formed fibrillar FITC-Aβ42
degradation of intracellular FITC-Aβ42 [2]: efficiently degraded
uptake in TLR2-knockdown BV2 cells [25]: 12.8%
uptake in BV2-NC cells [25]: ~ 39.2%

lag time of β-sheet formation [26]: 6.5 h
Molecule: sAβ42: soluble Aβ42
hydrodynamic diameter, peak 1 ([7]; sAβ42 alone): around 3 nm
hydrodynamic diameter, peak 2 ([7]; sAβ42 alone): ~12 nm
apoptosis of BV2 cells, cleaved caspase-3 [23]: significant apoptosis

Molecule: sFITC-Aβ42: soluble FITC-labeled Aβ42
degradation of intracellular FITC-Aβ42 [2]: efficiently degraded
uptake in TLR2-knockdown BV2 cells [25]: 12.6%
uptake in BV2-NC cells [25]: ~ 27.3%
co-localization of TLR2 with RhoB-P2CSKn and FITC-Aβ42 [27]: rarely observed
cell population with engulfed sFITC-Aβ42 ([28]; sFITC-Aβ42 0.5 μM alone, within about 360 min): ~ 40%
intracellular accumulation of FITC-Aβ42 ([28]; sFITC-Aβ42 0.5 μM ± P2CSKn 1.0 μM): extremely low
